A short description of data set [1]: Biodistribution of [18F]FEDPN in alpha estrogen receptor knock out mouse spleen after 30 min; (n=3). The data set is classed as ADME, organism-based. The conditions noted are these: in vivo, 0.5 h. An outline of the steps:
(§1)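 αERKO and βERKO mice, staged by daily vaginal smears and kept on estrogen-free chow, were studied in a nonestrous stage. Each mouse received 11 μCi of tracer in 130 μL of 10% ethanol/saline. Mice were killed at 30 min, 1 h or 2 h (n = 3 each). Organs were removed, blotted, weighed and gamma-counted against an injectate standard. Uptake is given as %ID/g ± SD.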

Data set [2] in a line: Biodistribution of [18F]FEDPN in beta estrogen receptor knock out mouse uterus after 1 h; (n=3). Conditions: in vivo. The data set is classed as ADME, organism-based. An outline of the steps:
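αERKO and βERKO mice were fed estrogen-free chow and staged by daily vaginal smears. Mice in a nonestrous stage each received 11 µCi tracer in 130 µL 10% ethanol/saline. Organs were taken at 30 min, 1 h or 2 h and gamma-counted. Uptake is expressed as %ID/g ± SD, three animals per point.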

Data set [3] can be described thus: Biodistribution of [18F]FEDPN in alpha estrogen receptor knock out mouse heart after 1 h; (n=3). The data set is classed as ADME, organism-based. Conditions: in vivo. The essentials: (§2)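 ERKO female mice (αERKO or βERKO), rested 48 h after shipping, placed on estrogen-free chow, and staged by daily vaginal smears. Injected in a nonestrous stage with 11 µCi [18F]FEDPN in 130 µL of 10% ethanol/saline. Killed at 30 min, 1 h or 2 h. Organs counted and reported as %ID/g ± SD, three animals per point.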

A short description of data set [4]: Biodistribution of [18F]FEDPN in alpha estrogen receptor knock out mouse heart after 2 h; (n=3). The conditions noted are these: in vivo. Type of data set: ADME, organism-based. The essentials: as §2
Data set [5] is described as follows: Biodistribution of [18F]-FEDPN in rat ovaries after 1 hr when given in tail vein; (n=5). Type of data set: ADME, organism-based, Female gonad. Conditions: in vivo, iv. An outline of the steps: (§3)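 Immature female Sprague–Dawley rats (<25 days old) anesthetized with isoflurane/O2. Given 20 µCi tracer by tail vein in 150 µL of 20% ethanol/saline. […] Killed at 30 min, 1 h or 2 h. Blood and organs blotted, weighed and gamma-counted against a standard dilution of the injectate. Reported as %ID/g ± SD, n=5.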

Data set [6] is described as follows: Biodistribution of [18F]FEDPN in rat liver after 30 min when given in tail vein; (n=5). The data set is classed as ADME, organism-based. The conditions noted are these: in vivo, iv, 0.5 h. The essentials: (§4)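 Immature female Sprague–Dawley rats (<25 days old) under isoflurane/O2 got 20 µCi tracer in 150 µL 20% ethanol/saline by tail vein. […] Rats were killed at 30 min, 1 h or 2 h. Organs were blotted, weighed and gamma-counted against an injectate standard. Data are %ID/g ± SD, five rats per point.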

Data set [7] in a line: Biodistribution of [18F]FEDPN in beta estrogen receptor knock out mouse bone after 1 h; (n=3). Type of data set: ADME, organism-based, Bone element. The conditions noted are these: in vivo. An outline of the steps: as §1
Data set [8] in a line: Biodistribution of [18F]FEDPN in beta estrogen receptor knock out mouse lung after 1 h; (n=3). The data set is classed as ADME, organism-based. The conditions noted are these: in vivo. The essentials: as §1
A short description of data set [9]: Biodistribution of [18F]FEDPN in alpha estrogen receptor knock out mouse bone after 1 h; (n=3). The data set is classed as ADME, organism-based, Bone element. Conditions: in vivo. The essentials:
as §2

Data set [10] is described as follows: Biodistribution of [18F]-FEDPN in rat blood after 1 hr when given in tail vein; (n=5). Type of data set: ADME, organism-based. Conditions: in vivo, iv. An outline of the steps: as §3
Data set [11] in a line: Biodistribution of [18F]-FEDPN in rat heart after 2 hr when given in tail vein; (n=5). Type of data set: ADME, organism-based. Conditions: in vivo, iv. The essentials: as §3
Data set [12] can be described thus: Biodistribution of [18F]-FEDPN in rat muscle after 2 hr when given in tail vein; (n=5). The conditions noted are these: in vivo, iv. The data set is classed as ADME, organism-based, Muscle tissue. The essentials:
as §3

Data set [13] can be described thus: Biodistribution of [18F]FEDPN in rat thymus after 1 h block when given in tail vein; (n=5). Type of data set: ADME, organism-based. The conditions noted are these: in vivo, iv. The essentials: as §4
The nature of data set [14]: Biodistribution of [18F]FEDPN in rat ovaries after 1 h block when given in tail vein; (n=5). The data set is classed as ADME, organism-based, Female gonad. The conditions noted are these: in vivo, iv. An outline of the steps: as §4
Data set [15] can be described thus: Biodistribution of [18F]FEDPN in beta estrogen receptor knock out mouse liver after 1 h; (n=3). The data set is classed as ADME, organism-based. The conditions noted are these: in vivo. An outline of the steps:
as §1

Data set [16] is described as follows: Biodistribution of [18F]FEDPN in beta estrogen receptor knock out mouse liver after 2 h; (n=3). Type of data set: ADME, organism-based. Conditions: in vivo. An outline of the steps: as §1
The nature of data set [17]: Biodistribution of [18F]FEDPN in alpha estrogen receptor knock out mouse liver after 1 h; (n=3). The data set is classed as ADME, organism-based. The conditions noted are these: in vivo. The essentials: as §2
Data set [18] is described as follows: Biodistribution of [18F]FEDPN in alpha estrogen receptor knock out mouse uterus after 2 h; (n=3). Type of data set: ADME, organism-based. The conditions noted are these: in vivo. An outline of the steps:
as §1

A short description of data set [19]: Biodistribution of [18F]FEDPN in beta estrogen receptor knock out mouse bone after 30 min; (n=3). The data set is classed as ADME, organism-based, Bone element. Conditions: in vivo, 0.5 h. The essentials:
as §1

A short description of data set [20]: Biodistribution of [18F]-FEDPN in alpha estrogen receptor knock out mouse ovaries after 1 h; (n=3). The data set is classed as ADME, organism-based, Female gonad. Conditions: in vivo. An outline of the steps: as §2
Data set [21] can be described thus: Biodistribution of [18F]FEDPN in beta estrogen receptor knock out mouse heart after 30 min; (n=3). Conditions: in vivo, 0.5 h. Type of data set: ADME, organism-based. The essentials: as §1
The nature of data set [22]: Biodistribution of [18F]FEDPN in alpha estrogen receptor knock out mouse muscle after 2 h; (n=3). The data set is classed as ADME, organism-based, Muscle tissue. The conditions noted are these: in vivo. The essentials: as §1
A short description of data set [23]: Biodistribution of [18F]-FEDPN in alpha estrogen receptor knock out mouse spleen after 1 h; (n=3). The data set is classed as ADME, organism-based. Conditions: in vivo. An outline of the steps: as §2
For data set [24], the target named is Estrogen receptor (Mus musculus) (UniProt O08537+P19785). The data set is described as follows: Ratio of [18F]FEDPN uptake in ovaries of ERbeta KO-mouse and ERalpha KO-mouse (nonestrus) after 2 hr.
Estrogen receptor (Mus musculus), sequence (O08537 whole entry, looked up): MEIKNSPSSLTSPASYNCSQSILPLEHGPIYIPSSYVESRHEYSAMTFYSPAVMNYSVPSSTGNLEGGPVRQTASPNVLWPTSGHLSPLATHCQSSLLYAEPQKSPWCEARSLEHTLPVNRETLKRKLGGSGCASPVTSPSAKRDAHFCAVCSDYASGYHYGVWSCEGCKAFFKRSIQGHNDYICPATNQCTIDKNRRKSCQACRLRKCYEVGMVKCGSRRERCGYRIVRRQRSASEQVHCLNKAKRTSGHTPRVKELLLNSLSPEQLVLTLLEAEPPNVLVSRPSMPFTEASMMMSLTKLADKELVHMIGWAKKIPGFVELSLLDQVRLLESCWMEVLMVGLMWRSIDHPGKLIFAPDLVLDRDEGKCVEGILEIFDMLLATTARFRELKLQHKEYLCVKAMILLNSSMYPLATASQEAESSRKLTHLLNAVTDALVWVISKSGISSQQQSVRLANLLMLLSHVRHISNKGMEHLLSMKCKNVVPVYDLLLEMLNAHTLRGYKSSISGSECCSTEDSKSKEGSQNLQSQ
Estrogen receptor (Mus musculus), sequence (P19785 whole entry, looked up): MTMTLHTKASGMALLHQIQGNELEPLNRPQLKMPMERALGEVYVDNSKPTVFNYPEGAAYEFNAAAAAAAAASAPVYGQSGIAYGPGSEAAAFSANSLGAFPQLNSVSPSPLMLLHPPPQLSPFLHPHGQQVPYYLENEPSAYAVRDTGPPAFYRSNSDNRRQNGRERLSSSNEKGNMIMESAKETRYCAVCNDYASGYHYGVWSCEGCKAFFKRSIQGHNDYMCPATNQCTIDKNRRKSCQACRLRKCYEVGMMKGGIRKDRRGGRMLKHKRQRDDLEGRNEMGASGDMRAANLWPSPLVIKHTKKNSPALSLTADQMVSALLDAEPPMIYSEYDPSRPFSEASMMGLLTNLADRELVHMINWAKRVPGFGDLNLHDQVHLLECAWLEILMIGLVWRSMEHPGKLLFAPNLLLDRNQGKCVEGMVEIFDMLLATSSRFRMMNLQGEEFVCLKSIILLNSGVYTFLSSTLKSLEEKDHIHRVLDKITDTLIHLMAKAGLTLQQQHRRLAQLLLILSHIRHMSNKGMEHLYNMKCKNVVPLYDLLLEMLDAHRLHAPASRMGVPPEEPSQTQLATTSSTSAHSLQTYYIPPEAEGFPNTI
Data set [25] is described as follows: Biodistribution of [18F]FES in beta estrogen receptor knock out mouse thymus after 30 min(n=2); mice in nonestrus stage. The data set is classed as ADME, organism-based. The conditions noted are these: in vivo, 0.5 h.
Data set [26] is described as follows: Biodistribution of [18F]FES in beta estrogen receptor knock out mouse uterus after 30 min(n=2); mice in nonestrus stage. Type of data set: ADME, organism-based. Conditions: in vivo, 0.5 h.
Data set [27] is described as follows: Biodistribution of [18F]-FES in beta estrogen receptor knock out mouse brain after 30 min; (n=3). The data set is classed as ADME, organism-based. The conditions noted are these: in vivo, 0.5 h. An outline of the steps: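 βERKO mice rested 48 h after shipping, fed estrogen-free chow and staged by vaginal smears. Repeated swabbing caused pseudopregnancy in some, so this group was studied in estrus. Mice given [18F]FES were sacrificed at 30 min (n = 3). Uptake is reported as %ID/g ± SD.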

Data set [28] is described as follows: Biodistribution of [18F]FES in beta estrogen receptor knock out mouse brain after 1 h; (n=3). Conditions: in vivo. The data set is classed as ADME, organism-based.
A short description of data set [29]: Biodistribution of [18F]FES in alpha estrogen receptor knock out mouse blood after 2 h; (n=3). The data set is classed as ADME, organism-based. Conditions: in vivo. The essentials:
(§5)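 Female αERKO mice were rested 48 h after shipping and fed estrogen-free chow. They were staged by daily vaginal smears and studied in diestrus. Each received 13 µCi [18F]FES in 100 µL 10% ethanol/saline and was sacrificed at 30 min, 1 h or 2 h (n = 3 per time). Tissue uptake is given as %ID/g ± SD.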

Data set [30] can be described thus: Biodistribution of [18F]FES in beta estrogen receptor knock out mouse muscle after 1 h; (n=3). Type of data set: ADME, organism-based, Muscle tissue. The conditions noted are these: in vivo.
Data set [31] in a line: Biodistribution of [18F]FES in beta estrogen receptor knock out mouse ovaries after 2 h; (n=3). The data set is classed as ADME, organism-based, Female gonad. The conditions noted are these: in vivo.
Data set [32] in a line: Biodistribution of [18F]FES in beta estrogen receptor knock out mouse liver after 30 min; (n=3). Conditions: in vivo, 0.5 h. Type of data set: ADME, organism-based.
A short description of data set [33]: Biodistribution of [18F]FES in alpha estrogen receptor knock out mouse blood after 30 min; (n=3). Type of data set: ADME, organism-based. Conditions: in vivo, 0.5 h. The essentials: as §5
A short description of data set [34]: Biodistribution of [18F]FES in alpha estrogen receptor knock out mouse liver after 30 min; (n=3). Type of data set: ADME, organism-based. The conditions noted are these: in vivo, 0.5 h. The essentials:
as §5

The nature of data set [35]: Biodistribution of [18F]FES in beta estrogen receptor knock out mouse kidney after 30 min; (n=3). Type of data set: ADME, organism-based. Conditions: in vivo, 0.5 h.
Data set [36] in a line: Biodistribution of [18F]FES in beta estrogen receptor knock out mouse thymus after 30 min; (n=3). The data set is classed as ADME, organism-based. Conditions: in vivo, 0.5 h.

With `N#C[C@H](c1ccc(O)cc1)[C@@H](CCF)c1ccc(O)cc1`, the Biodistribution in [1] came to 0.99 %ID/g; in data set [2], 0.54 %ID/g; in data set [3], 0.74 %ID/g; in data set [4] it was 0.25 %ID/g; in data set [5], 0.67 %ID/g; in data set [6] it was 1.42 %ID/g. The Biodistribution is reported as 4.92 %ID/g in data set [7]; 1.71 %ID/g in data set [8]; 4.13 %ID/g in [9]; 0.55 %ID/g in [10]; 0.11 %ID/g in [11]; 0.09 %ID/g in data set [12]. The Biodistribution in [13] is given as 0.16 %ID/g; in data set [14], 0.26 %ID/g; in data set [15] it was 3.79 %ID/g; in [16] it was 2.04 %ID/g; in [17] it was 3.8 %ID/g; in data set [18] it was 0.24 %ID/g. Further, the Biodistribution in data set [19] stood at 3.35 %ID/g; in data set [20], 0.52 %ID/g; in [21], 1.6 %ID/g; in data set [22], 0.36 %ID/g; in [23], 0.61 %ID/g. The Ratio in data set [24] worked out at 0.61.
Take `C[C@]12CC[C@@H]3c4ccc(O)cc4CC[C@H]3[C@@H]1C[C@@H](F)[C@@H]2O` [FLUOROESTRADIOL]: the Biodistribution in data set [25] is 1.65 %ID/g; in data set [26] it was 18.86 %ID/g; in [27], 0.71 %ID/g; in data set [28], 0.35 %ID/g; in data set [29], 0.12 %ID/g; in [30], 1.29 %ID/g. Further, the Biodistribution in [31] is 3.4 %ID/g; in data set [32], 9.45 %ID/g; in data set [33], 0.65 %ID/g; in [34], 7.47 %ID/g; in data set [35] it was 3.83 %ID/g; in data set [36], 1.38 %ID/g.

Source of the values: ChEMBL document CHEMBL1141109, “Synthesis of an estrogen receptor beta-selective radioligand: 5-[18F]fluoro-(2R,3S)-2,3-bis(4-hydroxyphenyl)pentanenitrile and comparison of in vivo distribution with 16alpha-[18F]fluoro-17beta-estradiol” (J Med Chem, 2005).
